mABHD4 FP = ABHD4 inhibitors, primary screen, biochemical, fluorescence polarization, mouse | (Lyso)-N-acylphosphatidylethanolamine lipase (Mus musculus), Q8VD66 | purified mABHD4, FP-Rh probe fluorescence polarization | inhibition, % at 8.92 µM | actives 0.54% (n = 370,000) | AID 720543, 2013;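 active = inhibition exceeding the mean over every tested compound plus 3 SD, cut at about 30% in these data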;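 also: 0% = plate median of compound wells and 100% = S159A mutant with DMSO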
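Assay system: mABHD4 protein; medium: HEPES pH 7.0, NaCl, Pluronic buffer; dosing: 8.92 µM, single dose; schedule: 45 min + 60 min at 25 °C; signal: FP readout, ex 525 nm / em 598 nm; read-out: normalized percent inhibition of probe labeling; repeats: single replicate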
rCAG binder = binders of r(CAG) RNA repeats, primary screen, biochemical, fluorescence | r(CAG) RNA repeat, TO-PRO-1 dye displacement fluorescence | inhibition, % at 3 µM | actives 1.3% (n = 370,000) | AID 651821, 2012;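 active = inhibition above the plate cutoff, the mean of all test compounds on that plate plus 3 SD, cut at about 35% in these data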;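 also: 0% = DMSO alone and 100% = 100 µM mitoxantrone as full dye displacement; higher means more dye released from RNA so lower well fluorescence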
SIAE primary = human SIAE inhibitors, primary screen, biochemical, fluorescence polarization, FP-Rh probe, 1536-well HTS; actives 0.69% (n = 370,000); inhibition, % at 9.66 µM; SIAE FP-Rh probe binding; Sialate O-acetylesterase (Homo sapiens), Q9HAT2;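 active = inhibition above a cutoff: mean of compounds within the control limits plus 3 SD of those, cut at about 17% in these data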;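 also: 0% = plate median of compound wells and 100% = probe without SIAE protein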
Target sequence (Q9HAT2 whole entry, looked up): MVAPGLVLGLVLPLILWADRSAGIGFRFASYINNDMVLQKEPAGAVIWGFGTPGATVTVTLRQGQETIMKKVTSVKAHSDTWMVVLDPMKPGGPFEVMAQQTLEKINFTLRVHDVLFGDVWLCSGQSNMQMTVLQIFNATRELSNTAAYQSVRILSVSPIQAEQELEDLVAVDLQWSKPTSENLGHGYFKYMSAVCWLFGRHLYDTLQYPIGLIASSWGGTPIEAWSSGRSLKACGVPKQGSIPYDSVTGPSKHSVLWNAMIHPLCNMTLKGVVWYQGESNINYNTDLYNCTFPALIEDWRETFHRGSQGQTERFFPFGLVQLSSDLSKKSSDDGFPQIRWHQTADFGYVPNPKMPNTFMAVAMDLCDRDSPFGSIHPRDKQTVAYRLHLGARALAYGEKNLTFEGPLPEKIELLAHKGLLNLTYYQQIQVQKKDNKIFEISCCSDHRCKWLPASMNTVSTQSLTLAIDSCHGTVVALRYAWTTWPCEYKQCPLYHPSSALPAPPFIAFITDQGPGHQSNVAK
HTRA1 inhibitor = HTRA1 serine protease inhibitors, primary screen, biochemical, fluorescence polarization, HTS. inhibition, % at 5.96 µM. AID 504803, 2011. actives 0.5% (n = 340,000). recombinant HTRA1, FP-rhodamine activity-based probe; in the data active = inhibition above about 36%;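 also: 0% = enzyme with DMSO and 100% = wells lacking enzyme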
TCR CD3 inh = inhibitors of human TCR-CD3 interaction, primary screen, biochemical, fluorescence, TAMRA-labeled TCR probe. T-cell receptor (TCR). actives 0.37% (n = 360,000). AID 651800, 2012. inhibition, % at 9.4 µM; in the data active = inhibition above about 19%;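 also: recombinant mutant TCR 2C K166C tagged with TAMRA read by polarization; 0% = receptor in buffer alone and 100% = receptor with positive control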
rCAG bind conf = small molecules binding CAG repeat RNA – biochemical, fluorescence, confirmation. r(CAG) RNA repeat, TO-PRO-1 dye displacement fluorescence. actives 70% (n = 4,300). AID 652065, 2013. inhibition, % at 3 µM. shares compounds with rCAG binder;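 active = inhibition above a per-plate cutoff, the mean inhibition of sample wells plus 3 SD, cut at about 35% in these data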;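 also: loss of TO-PRO-1 fluorescence as compound displaces dye from 1x1 AA loop RNA; 0% = DMSO only wells and 100% = 100 µM mitoxantrone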
dCAG dye counter = displacement of TO-PRO-1 from CAG DNA duplex, counter-screen for rCAG RNA repeat binder project, biochemical, fluorescence, TO-PRO-1 dye, d(CAG) DNA oligo; AID 652068, 2013; d(CAG) DNA oligo TO-PRO-1 dye displacement; inhibition, % at 3 µM; shares compounds with rCAG binder; actives 94% (n = 4,300);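 active = inhibition above its plate's cutoff, the mean test-well inhibition plus 3 SD, cut at about 4.8% in these data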;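 also: 0% = DNA dye mix with DMSO and 100% = 100 µM mitoxantrone; hits displace the dye from DNA and so lower well fluorescence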
* marks the source's active call; other numbers are inactive results; . = no result given. Rows were chosen to be rich in hits. Some 2.5% of all compounds tested hit in one or more screens of this group.

SMILES	mABHD4 FP	rCAG binder	SIAE primary	HTRA1 inhibitor	TCR CD3 inh	rCAG bind conf	dCAG dye counter
CCOc1ncccc1C(=O)OCC(=O)N1CCN(S(=O)(=O)c2ccc(Cl)cc2)CC1	3	-7	1	-4	5	.	.
O=C(Nc1ccccc1Cl)c1ccc([N+](=O)[O-])o1	1	1	-2	7	6	.	.
O=C(COC(=O)c1ccc(Sc2ncn[nH]2)c([N+](=O)[O-])c1)Nc1ccc(Cl)c(Cl)c1	-39	64*	-17	.	.	46*	14*
COc1ccc(C(=O)Nc2ccc(Cc3ccncc3)cc2)cc1Br	-13	2	-18	-30	4	.	.
Cc1ccc(S(=O)(=O)N2[C@@H](c3ccc(C#N)cc3)C(C(=O)O)=C[C@H]2CC2CCCC2)cc1	-1	69*	-9	-13	1	59*	25*
Cc1noc(NS(=O)(=O)c2ccc(NC(=O)c3nn(-c4ccccc4)ccc3=O)cc2)c1C	-1	35*	-10	4	6	21	5.7*
COCCN1CN=C(NS(=O)(=O)c2ccc(C)cc2)NC1	9	4	5	5	5	.	.
CCCOc1ccc(-c2csc3ncn(Cc4ccc(C(=O)O)cc4)c(=O)c23)cc1	-56	51*	-4	-9	-2	40*	11*
O=C(Nc1ccc(S(=O)(=O)Nc2nccs2)cc1)/C(=C/c1ccccc1Cl)NC(=O)c1ccccc1	-58	78*	1	-12	-2	68*	35*
COc1ccccc1NC(=O)CCSc1ccc(C)cc1	-6	-8	-7	-4	-4	.	.
CCCSc1nnc(NC(=O)c2sc3nc(-c4cccs4)ccc3c2N)s1	-16	36*	-11	-17	-3	68*	33*
Cc1cccc(C)c1NC(=O)C(c1ccccc1)n1c(=O)c(-c2ccccc2)nc2ccccc21 (stereo unspecified)	-23	7	-12	.	-3	.	.
COc1ccc(OC)c(NS(=O)(=O)c2ccc(SC)cc2)c1	-18	3	0	-6	-9	.	.
CCOC1=NN(c2ccc(Cl)cc2)C(=O)/C1=C\N(C)C	-6	6	-6	-1	-12	.	.
Cc1ccc(S(=O)(=O)N2[C@@H](c3ccc(Cl)c(Cl)c3)C(C(=O)O)=C[C@H]2CC2CCCC2)cc1	-28	87*	-5	-102	1	86*	57*
CCc1nnc(NC(=O)Nc2ccc(Cl)cc2)s1	-2	39*	-6	3	10	9	12*
Cc1[nH]c2ccccc2c1CCNC(=O)c1ccc2c(c1[N+](=O)[O-])C(=O)c1ccccc1C2=O	6	21	4	21	-2	.	.
COc1cc(OC)c(NC(=O)c2cc3ccccc3cc2O)cc1Cl	7	35*	6	9	-9	47*	22*
O=C(O)c1cccc(-c2ccc(/C=N/n3cnnc3)o2)c1	-1	4	1	7	8	.	.
C/C(=N\Nc1cc(C)nc(-c2ccccc2O)n1)c1ccccc1	-8	14	-8	-26	-2	.	.
COc1ccc(/C=C(\C#N)C(=O)NCCc2ccccc2)cc1OCc1ccccc1	-6	-1	-25	-3	7	.	.
CCOC(=O)C1=C(C)N=c2s/c(=C\c3ccc(OCC(=O)O)c(OC)c3)c(=O)n2C1c1ccc(OC)cc1 (stereo unspecified)	-35	54*	-15	-20	-2	75*	38*
COC(=O)c1cc(NS(=O)(=O)c2ccc(N3CCOCC3)c([N+](=O)[O-])c2)cc(C(=O)OC)c1	10	51*	1	-6	6	40*	11*
CCOc1ccc(CCNC(=O)COC(=O)/C=C/c2ccccc2)cc1OCC	1	-6	-3	-4	0	.	.
Cc1cc(/C=N/NC(=O)C(O)(c2ccccc2)c2ccccc2)c(C)n1-c1cccc(C(=O)O)c1	22	41*	0	3	8	58*	26*
SMILES	mABHD4 FP	rCAG binder	SIAE primary	HTRA1 inhibitor	TCR CD3 inh	rCAG bind conf	dCAG dye counter
O=CN1CCN(C(=O)C(=O)c2cn(CC(=O)N3CCCCC3)c3ccccc23)CC1	2	-1	2	11	-2	.	.
Cc1cc(=O)n2nc(N3CCC(C(=O)NCc4ccc(Cl)cc4)CC3)sc2n1	2	1	-1	0	0	.	.
Cn1c2ccccc2c2cc(/C=N/NC(=O)c3ccc(O)cc3O)ccc21	.	.	.	-19	.	.	.
Cc1ccnc2c(N3C(=O)C4C5c6ccccc6C(c6ccccc65)C4C3=O)cccc12 (stereo unspecified)	2	47*	0	-17	4	3	4.4*
CCc1nnc(NS(=O)(=O)c2ccc(NC(=S)NC(=O)c3ccc(F)cc3)cc2)s1	1	64*	0	-14	-5	52*	19*
COc1ccc(C(c2nnnn2CCc2ccccc2)N2CCN(C)CC2)cc1OC (stereo unspecified)	0	-2	1	2	-7	.	.
CCN(CCNC(=O)C1CCCN(Cc2nc(-c3ccc(OC)cc3)oc2C)C1)c1ccccc1 (stereo unspecified)	13	-7	5	-5	1	.	.
N#CCOC(=O)C1CSC2(c3ccc(Br)cc3)CCC(=O)N12 (stereo unspecified)	1	1	4	0	-2	.	.
CC(C)CCNC(=O)C1CCN(S(=O)(=O)c2ccc3nc4c(c(C(=O)O)c3c2)CCCCC4)CC1	0	13	-6	-1	4	.	.
N#Cc1ccc(N2C(=O)[C@@H]3C(C(=O)C(c4ccccc4)c4ccccc4)=NN[C@@H]3C2=O)cc1	-37	61*	-8	-28	1	34	12*
Cc1ccc(C)c(N2CCN(C(=O)Cc3c(C(=O)O)[nH]c4ccc(Cl)cc34)CC2)c1	3	57*	-1	-15	-4	64*	25*
CCCc1nnc(NC(=O)CCS(=O)(=O)c2ccccc2)s1	0	-2	2	-1	-10	.	.
Nc1nc2c(c(=O)[nH]1)C(c1cccc3ccccc13)C1=C(N2)c2ccccc2C1=O (stereo unspecified)	-8	78*	-18	-14	3	57*	34*
O=[N+]([O-])c1ccccc1N/N=C/c1ccccc1	4	-2	-3	2	2	.	.
